ChEMBL document CHEMBL3576780, “Effects of resveratrol on benign prostatic hyperplasia by the regulation of inflammatory and apoptotic proteins” (2015)
Activity calls are given as the source filed them.

Key:
Format in all cases: functional, organism-based
[1] = system: Rattus norvegicus; assay: Reduction in proliferating cell nuclear antigen in prostate tissue expression in BPH-induced Sprague-Dawley rat model at 1 mg/kg, ip daily for 4 weeks by Western blot analysis
Procedure, shortened: (§1)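 Prostate homogenized in lysis buffer, 30 μg protein run on SDS-PAGE, PVDF blot, antibody probing, ECL detection, β-actin internal control, densitometry. Mean ± SEM, n = 6 rats/group; one-way ANOVA with Dunnett's test.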

[2] = system: Rattus norvegicus; assay: Reduction in 5alpha-reductase mRNA level in prostate tissue in BPH-induced Sprague-Dawley rat model at 1 mg/kg, ip daily for 4 weeks by quantitative real-time PCR analysis; conditions: Prostate gland
Procedure, shortened: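 Prostate tissue 5α-reductase 2 mRNA quantified by real-time PCR in male Sprague-Dawley rats given testosterone propionate 10 mg/kg im daily for 4 weeks plus daily treatment; mean ± SEM, n = 6 rats/group.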

[3] = system: Rattus norvegicus; assay: Reduction in thickness of epithelium tissue in prostate tissue in BPH-induced Sprague-Dawley rat model at 1 mg/kg, ip daily for 4 weeks by Hematoxylin and eosin staining based microscopy; conditions: Prostate gland
Procedure, shortened: (§2)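 Prostates fixed in 4% buffered formalin, paraffin embedded, cut at 4 μm, stained with H&E and imaged at original magnification 40×. Epithelial thickness measured by pathologists. Rats received testosterone propionate 10 mg/kg im daily for 4 weeks with daily treatment; n = 6 per group.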

[4] = system: Rattus norvegicus; assay: Reduction in iNOS expression in prostate tissue in BPH-induced Sprague-Dawley rat model at 1 mg/kg, ip daily for 4 weeks by Western blot analysis; conditions: Prostate gland
[5] = system: Rattus norvegicus; assay: Reduction in COX2 expression in prostate tissue in BPH-induced Sprague-Dawley rat model at 1 mg/kg, ip daily for 4 weeks by Western blot analysis; conditions: Prostate gland; procedure, shortened: as §1
[6] = system: Rattus norvegicus; assay: Reduction in procaspase 3 expression in prostate tissue in BPH-induced Sprague-Dawley rat model at 1 mg/kg, ip daily for 4 weeks by Western blot analysis; conditions: Prostate gland; procedure, shortened: as §1
[7] = system: Rattus norvegicus; assay: Reduction in PARP1 expression in prostate tissue in BPH-induced Sprague-Dawley rat model at 1 mg/kg, ip daily for 4 weeks by Western blot analysis; conditions: Prostate gland; procedure, shortened: as §1
[8] = system: Rattus norvegicus; assay: Reduction in Bcl2 expression in prostate tissue in BPH-induced Sprague-Dawley rat model at 1 mg/kg, ip daily for 4 weeks by Western blot analysis; conditions: Prostate gland
[9] = system: Rattus norvegicus; assay: Reduction in Bcl-xL expression in prostate tissue in BPH-induced Sprague-Dawley rat model at 1 mg/kg, ip daily for 4 weeks by Western blot analysis; conditions: Prostate gland; procedure, shortened: as §1
[10] = system: Rattus norvegicus; assay: Increase in Bax expression in prostate tissue in BPH-induced Sprague-Dawley rat model at 1 mg/kg, ip daily for 4 weeks by Western blot analysis; conditions: Prostate gland; procedure, shortened: as §1
[11] = system: Rattus norvegicus; assay: Reduction in Bcl2 to Bax ratio in prostate tissue in BPH-induced Sprague-Dawley rat model at 1 mg/kg, ip daily for 4 weeks by Western blot analysis; conditions: Prostate gland
Procedure, shortened: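 Male Sprague-Dawley rats, BPH induced by daily im testosterone propionate 10 mg/kg for 4 weeks with daily dosing. Prostate lysate (30 μg protein) Western blotted; Bax and Bcl-2 band densities normalized to β-actin and expressed as Bax/Bcl-2 ratio. Mean ± SEM, n = 6 rats/group.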

[12] = system: Rattus norvegicus; assay: Reduction in prostate cell proliferation and gland development in BPH-induced Sprague-Dawley rat model at 1 mg/kg, ip daily for 4 weeks by Hematoxylin and eosin staining based microscopy; procedure, shortened: as §2
[13] = system: Rattus norvegicus; assay: Reduction in prostate weight in BPH-induced Sprague-Dawley rat model at 1 mg/kg, ip daily for 4 weeks in presence testosterone propionate of 10 mg/kg, intramuscular injection for 4 weeks; conditions: Prostate gland
[14] = system: Rattus norvegicus; assay: Reduction in proliferating cell nuclear antigen expression in prostate tissue in BPH-induced Sprague-Dawley rat model at 5 mg/kg, po daily for 4 weeks by Western blot analysis
[15] = system: Rattus norvegicus; assay: Reduction in prostate weight in BPH-induced Sprague-Dawley rat model at 5 mg/kg, po daily for 4 weeks in presence testosterone propionate of 10 mg/kg, intramuscular injection for 4 weeks; conditions: Prostate gland

Measured: inhibition

Oc1ccc(/C=C/c2cc(O)cc(O)c2)cc1
not listed: [14] | [15]
active: all other assays above

CC(C)(C)NC(=O)[C@H]1CC[C@H]2[C@@H]3CC[C@H]4NC(=O)C=C[C@]4(C)[C@H]3CC[C@]12C
active: [14] | [15]
